≈ marks a conversion by molar mass, not a printed value.
What was measured:
Candida tropicalis = test: Antifungal activity against Candida tropicalis after 24 hrs by NCCLS method; format: functional
Summary of the method: (§1)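 Broth microdilution in 96-well plates following NCCLS recommendations, using ATCC strains or clinical isolates. Compounds were dissolved in DMSO and serially diluted in growth medium. Yeast plates were incubated at 35 °C and read at 24 h. MIC80 is the lowest concentration giving turbidity of […] inhibition relative to the drug-free growth control.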

Aspergillus fumigatus = test: Antifungal activity against Aspergillus fumigatus after 7 days by NCCLS method; format: functional; settings: 168 h
Summary of the method: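 Microtest-plate serial dilution per NCCLS, with the strain taken from ATCC or a clinical source. Compounds were prepared in DMSO and serially diluted in growth medium. Growth was read after 7 days. The endpoint is the lowest concentration producing ≥80% turbidity inhibition versus the untreated growth control.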

Candida albicans = test: Antifungal activity against Candida albicans after 24 hrs by NCCLS method; format: functional; summary of the method: as §1
Cryptococcus neoformans [1] = test: Antifungal activity against Cryptococcus neoformans after 72 hrs by NCCLS method; format: functional
Summary of the method: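 NCCLS serial-dilution MIC assay in 96-well plates against an ATCC or clinical yeast isolate. Test agents were taken up in DMSO and diluted serially in growth medium. Plates were held at 35 °C and growth was scored at 72 h. MIC80 is the lowest concentration reducing turbidity by at least 80% compared with the control culture.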

Trichophyton rubrum [2] = test: Antifungal activity against Trichophyton rubrum by NCCLS method; format: functional
Summary of the method: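 Dermatophyte MIC by NCCLS broth serial dilution in 96-well plates, using an ATCC or clinical isolate. DMSO solutions were serially diluted in growth medium and incubated at 28 °C.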

Cryptococcus neoformans [3] = test: Ratio of fluconazole MIC80 to compound MIC80 for Cryptococcus neoformans; format: functional
[4] = Cmax in Sprague-Dawley rat at 15 mg/kg, po by LC/MS/MS analysis; format: ADME, organism-based; parameters: dose 15 mg/kg, route oral; settings: in vivo
Summary of the method: (§2)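 Single oral dose of 15 mg/kg in Sprague-Dawley rats. Blood was drawn from the orbital venous plexus at several time points and plasma drug levels were quantified by LC/MS/MS, from which the pharmacokinetic parameters were obtained.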

[5] = AUC (0 to infinity) in Sprague-Dawley rat at 15 mg/kg, po by LC/MS/MS analysis; format: ADME, organism-based; parameters: time infinity, dose 15 mg/kg, route oral; settings: plasma; summary of the method: as §2
[6] = Tmax in Sprague-Dawley rat at 15 mg/kg, po by LC/MS/MS analysis; format: ADME, organism-based; parameters: dose 15 mg/kg, route oral; settings: in vivo; summary of the method: as §2
[7] = Half life in Sprague-Dawley rat at 15 mg/kg, po by LC/MS/MS analysis; format: ADME, organism-based; parameters: dose 15 mg/kg, route oral; settings: in vivo; summary of the method: as §2
Trichophyton rubrum [8] = test: Ratio of fluconazole MIC80 to compound MIC80 for Trichophyton rubrum; format: functional
[9] = Candida albicans, 24 h, read-out: MIC80
[10] = Cryptococcus neoformans, 72 h, read-out: MIC80

SMILES	MIC80 (Candida tropicalis)	MIC80 (Aspergillus fumigatus)	MIC80 (Candida albicans; [9])	MIC80 (Cryptococcus neoformans [1]; [10])	MIC80 (Trichophyton rubrum [2])	Ratio (Cryptococcus neoformans [3])	MIC80 (Candida albicans)	MIC80 (Cryptococcus neoformans [1])	Cmax [4]	AUC(0-inf) [5]	Tmax [6]	half-life [7]	Ratio (Trichophyton rubrum [8])
OC(CN1CCN(Cc2cccs2)CC1)(Cn1cncn1)c1ccc(F)cc1F (racemic)	0.016 µg/mL (≈ 0.0381 µM)	16 µg/mL (≈ 38.1 µM)	0.0625 µg/mL (≈ 0.149 µM)	0.25 µg/mL (≈ 0.596 µM)	4 µg/mL (≈ 9.54 µM)	8							
OC(CN1CCN(Cc2nc3ccccc3s2)CC1)(Cn1cncn1)c1ccc(F)cc1F (stereo in doubt; (-)-8f)							<0.016 µg/mL	<0.016 µg/mL					
CN(Cc1nc2ccccc2[nH]1)CC(O)(Cn1cncn1)c1ccc(F)cc1F (racemic)	0.25 µg/mL (≈ 0.627 µM)	> 64 µg/mL	4 µg/mL (≈ 10 µM)	16 µg/mL (≈ 40.2 µM)	> 64 µg/mL								
CN(Cc1ccc(I)cc1)CC(O)(Cn1cncn1)c1ccc(F)cc1F (stereo not drawn)									297 ng/mL	546 ng·h/mL	0.9 h	1.38 h	
CN(Cc1cccs1)CC(O)(Cn1cncn1)c1ccc(F)cc1F (racemic)	0.125 µg/mL (≈ 0.343 µM)	16 µg/mL (≈ 43.9 µM)	1 µg/mL (≈ 2.74 µM)	0.016 µg/mL (≈ 0.0439 µM)	1 µg/mL (≈ 2.74 µM)	125							
CN(Cc1ccccn1)CC(O)(Cn1cncn1)c1ccc(F)cc1F (racemic)	0.0625 µg/mL (≈ 0.174 µM)	> 64 µg/mL	1 µg/mL (≈ 2.78 µM)	0.25 µg/mL (≈ 0.696 µM)	4 µg/mL (≈ 11.1 µM)	8							
OC(CN1CCN(Cc2ccccn2)CC1)(Cn1cncn1)c1ccc(F)cc1F (racemic)	1 µg/mL (≈ 2.41 µM)	16 µg/mL (≈ 38.6 µM)	0.0625 µg/mL (≈ 0.151 µM)	1 µg/mL (≈ 2.41 µM)	1 µg/mL (≈ 2.41 µM)	2							
OC(Cn1cncn1)(Cn1cncn1)c1ccc(F)cc1F [FLUCONAZOLE]	4 µg/mL (≈ 13.1 µM)	> 64 µg/mL	0.25 µg/mL (≈ 0.816 µM)	2 µg/mL (≈ 6.53 µM)	1 µg/mL (≈ 3.27 µM)								
CN(Cc1ccco1)CC(O)(Cn1cncn1)c1ccc(F)cc1F (racemic)	0.016 µg/mL (≈ 0.0459 µM)	64 µg/mL (≈ 184 µM)	0.0625 µg/mL (≈ 0.179 µM)	0.0625 µg/mL (≈ 0.179 µM)	1 µg/mL (≈ 2.87 µM)	32							
OC(CN1CCN(Cc2nc3ccccc3o2)CC1)(Cn1cncn1)c1ccc(F)cc1F (racemic)	0.004 µg/mL (≈ 0.0088 µM)	0.25 µg/mL (≈ 0.55 µM)	0.0625 µg/mL (≈ 0.138 µM)	0.0625 µg/mL (≈ 0.138 µM)	0.25 µg/mL (≈ 0.55 µM)	32							4
OC(CN1CCN(Cc2nc3ccccc3[nH]2)CC1)(Cn1cncn1)c1ccc(F)cc1F (racemic)	1 µg/mL (≈ 2.21 µM)	> 64 µg/mL	4 µg/mL (≈ 8.82 µM)	16 µg/mL (≈ 35.3 µM)	64 µg/mL (≈ 141 µM)								
OC(CN1CCN(Cc2nc3ccccc3s2)CC1)(Cn1cncn1)c1ccc(F)cc1F (racemic)	0.004 µg/mL (≈ 0.0085 µM)	64 µg/mL (≈ 136 µM)			0.0625 µg/mL (≈ 0.133 µM)	125	0.016 µg/mL (≈ 0.034 µM)	0.016 µg/mL (≈ 0.034 µM)	508 ng/mL	1420 ng·h/mL	0.8 h	1.27 h	16
OC(CN1CCN(Cc2ccc3ccccc3n2)CC1)(Cn1cncn1)c1ccc(F)cc1F (racemic)	0.016 µg/mL (≈ 0.0344 µM)	2 µg/mL (≈ 4.31 µM)	1 µg/mL (≈ 2.15 µM)	0.0625 µg/mL (≈ 0.135 µM)	0.25 µg/mL (≈ 0.538 µM)	32							
CN(Cc1ccc2ccccc2n1)CC(O)(Cn1cncn1)c1ccc(F)cc1F (racemic)	1 µg/mL (≈ 2.44 µM)	> 64 µg/mL	4 µg/mL (≈ 9.77 µM)	0.25 µg/mL (≈ 0.611 µM)	4 µg/mL (≈ 9.77 µM)	8							
OC(CN1CCN(Cc2nc3ccccc3s2)CC1)(Cn1cncn1)c1ccc(F)cc1F (single isomer, unassigned; (+))							0.0625 µg/mL (≈ 0.133 µM)	0.0625 µg/mL (≈ 0.133 µM)					

Source: ChEMBL document CHEMBL2384995, “Discovery of highly potent triazole antifungal derivatives by heterocycle-benzene bioisosteric replacement” (Eur J Med Chem, 2013)
